Measured values taken from ChEMBL document CHEMBL1148976, “Hypoxia-inducible factor-1 activation by (-)-epicatechin gallate: potential adverse effects of cancer chemoprevention with high-dose green tea extracts” (J Nat Prod, 2004).
Calls of active or inactive are those of the source. No cut-off for these calls is given here.

Key:
[1] = target: Hypoxia-inducible factor 1-alpha (Homo sapiens) (UniProt Q16665); assay: Induction of HIF1alpha protein in human T47D cells under normoxic condition at 100 uM after 4 hrs by Western blot analysis; format: cell-based
Hypoxia-inducible factor 1-alpha (Homo sapiens), sequence (Q16665 whole entry, looked up): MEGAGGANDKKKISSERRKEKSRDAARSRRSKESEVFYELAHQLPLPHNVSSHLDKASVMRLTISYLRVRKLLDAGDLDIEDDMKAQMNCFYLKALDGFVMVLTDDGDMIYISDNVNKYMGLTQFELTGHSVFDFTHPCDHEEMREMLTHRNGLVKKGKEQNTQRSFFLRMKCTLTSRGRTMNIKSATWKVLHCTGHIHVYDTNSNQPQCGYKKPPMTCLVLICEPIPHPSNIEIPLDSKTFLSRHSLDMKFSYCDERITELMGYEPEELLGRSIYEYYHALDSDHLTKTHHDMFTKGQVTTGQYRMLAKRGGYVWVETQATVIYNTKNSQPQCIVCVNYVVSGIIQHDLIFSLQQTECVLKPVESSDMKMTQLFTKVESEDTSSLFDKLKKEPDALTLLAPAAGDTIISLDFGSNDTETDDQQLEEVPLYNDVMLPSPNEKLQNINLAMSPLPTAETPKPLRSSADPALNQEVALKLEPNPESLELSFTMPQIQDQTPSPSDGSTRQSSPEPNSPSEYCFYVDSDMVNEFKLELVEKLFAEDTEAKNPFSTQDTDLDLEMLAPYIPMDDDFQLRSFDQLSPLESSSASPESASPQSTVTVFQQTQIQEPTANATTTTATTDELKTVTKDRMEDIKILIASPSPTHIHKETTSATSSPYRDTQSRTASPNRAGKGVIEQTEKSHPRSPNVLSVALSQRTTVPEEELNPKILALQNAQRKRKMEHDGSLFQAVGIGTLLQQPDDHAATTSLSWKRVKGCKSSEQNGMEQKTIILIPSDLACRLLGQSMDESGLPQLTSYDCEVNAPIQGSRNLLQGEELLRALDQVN
Method in brief: (§1)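 T47D cells (10 million per 100 mm plate, 10% FBS DMEM/F12) are plated and left overnight. Test compound, with or without iron salt, ascorbate or Trolox, is added for 30 min at 37 °C. Cells then stand 4 h under normoxia (5% CO2:95% air) or hypoxia (5% CO2:1% O2:94% N2). Nuclear extracts are probed for HIF-1α and HIF-1β by Western blot.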

[2] = target: Aryl hydrocarbon receptor nuclear translocator (Homo sapiens) (UniProt P27540); assay: Induction of HIF1beta protein in human T47D cells under normoxic condition at 100 uM after 4 hrs by Western blot analysis; format: cell-based; method in brief: as §1
Aryl hydrocarbon receptor nuclear translocator (Homo sapiens), sequence (P27540 whole entry): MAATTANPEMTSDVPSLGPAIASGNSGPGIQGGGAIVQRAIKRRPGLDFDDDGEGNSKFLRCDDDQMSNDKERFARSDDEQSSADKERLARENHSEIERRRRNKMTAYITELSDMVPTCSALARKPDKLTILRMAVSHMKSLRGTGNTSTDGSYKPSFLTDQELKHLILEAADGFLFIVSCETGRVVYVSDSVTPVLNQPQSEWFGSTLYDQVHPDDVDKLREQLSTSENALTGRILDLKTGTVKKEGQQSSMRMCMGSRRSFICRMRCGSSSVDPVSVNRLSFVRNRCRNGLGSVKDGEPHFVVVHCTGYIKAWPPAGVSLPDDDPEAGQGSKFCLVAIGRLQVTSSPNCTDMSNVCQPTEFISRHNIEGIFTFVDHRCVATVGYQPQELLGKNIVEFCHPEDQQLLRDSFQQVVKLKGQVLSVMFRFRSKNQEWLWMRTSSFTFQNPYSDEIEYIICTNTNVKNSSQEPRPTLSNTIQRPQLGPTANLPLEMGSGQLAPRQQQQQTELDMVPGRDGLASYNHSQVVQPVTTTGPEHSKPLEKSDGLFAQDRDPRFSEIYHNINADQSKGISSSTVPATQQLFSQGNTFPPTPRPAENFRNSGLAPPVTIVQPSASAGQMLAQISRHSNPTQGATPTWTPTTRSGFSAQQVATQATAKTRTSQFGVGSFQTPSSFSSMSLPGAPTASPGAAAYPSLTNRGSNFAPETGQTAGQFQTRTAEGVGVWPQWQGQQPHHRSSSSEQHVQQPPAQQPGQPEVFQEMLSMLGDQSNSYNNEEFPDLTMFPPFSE

T47D [3] = assay: Induction of HIF1 activation in human T47D cells under normoxic condition at 100 uM in presence of 300 uM iron(2); format: cell-based
Method in brief: (§2)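 T47D cells transiently co-transfected by electroporation with pTK-HRE3-luc (50 μg mL−1) and pRL-TK (5 μg mL−1). Read-out is dual luciferase, with firefly normalized to Renilla. Incubation runs 16 h under normoxia. Iron salt or ascorbate is added with test compound (100 μM). Data come from one representative experiment in quadruplicate, mean ± SD, p <0.05 versus control.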

T47D [4] = assay: Induction of HIF1 activation in human T47D cells under normoxic condition at 100 uM in presence of 100 uM iron(2); format: cell-based; method in brief: as §2
[5] = target: Aryl hydrocarbon receptor nuclear translocator (Homo sapiens) (UniProt P27540); assay: Induction of HIF1beta protein in human T47D cells under normoxic condition at 100 uM after 4 hrs by Western blot analysis in presence of ascorbate; format: cell-based; method in brief: as §1
[6] = target: Hypoxia inducible factors; HIF-1-alpha, HIF-2-alpha (Homo sapiens) (UniProt Q16665+Q99814); assay: Inhibition of hypoxia-induced HIF1 activation in human T47D cells expressing pTK-HRE-luc gene at 100 uM by luciferase reporter assay; format: cell-based
Method in brief: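 T47D cells co-transfected by electroporation with pTK-HRE3-luc and pRL-TK. Compound at 100 μM, then hypoxia (1% O2). Dual luciferase read-out, firefly normalized to Renilla. Value is % inhibition of hypoxic HIF-1 activation. pGL3-Control reporter cells used as specificity control.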

[7] = target: Hypoxia-inducible factor 1-alpha (Homo sapiens) (UniProt Q16665); assay: Induction of HIF1alpha protein in human T47D cells under normoxic condition at 100 uM after 4 hrs by Western blot analysis in presence of trolox; format: cell-based; method in brief: as §1
T47D [8] = assay: Induction of HIF1 activation in human T47D cells under normoxic condition at 100 uM in presence of 50 uM iron(3); format: cell-based; method in brief: as §2
[9] = target: Hypoxia-inducible factor 1-alpha (Homo sapiens) (UniProt Q16665); assay: Induction of HIF1alpha protein in human T47D cells under normoxic condition at 100 uM after 4 hrs by Western blot analysis in presence of ascorbate; format: cell-based; method in brief: as §1
[10] = target: Aryl hydrocarbon receptor nuclear translocator (Homo sapiens) (UniProt P27540); assay: Induction of HIF1beta protein in human T47D cells under normoxic condition at 100 uM after 4 hrs by Western blot analysis in presence of 300 uM iron(2); format: cell-based; method in brief: as §1
[11] = target: Hypoxia-inducible factor 1-alpha (Homo sapiens) (UniProt Q16665); assay: Induction of HIF1alpha protein in human T47D cells under normoxic condition at 100 uM after 4 hrs by Western blot analysis in presence of 150 uM iron(3); format: cell-based; method in brief: as §1
T47D [12] = assay: Induction of HIF1 activation in human T47D cells under normoxic condition at 100 uM by luciferase reporter gene assay in presence of ascorbate; format: cell-based; method in brief: as §2
T47D [13] = assay: Induction of HIF1 activation in human T47D cells under normoxic condition at 100 uM in presence of 150 uM iron(3); format: cell-based; method in brief: as §2
T47D [14] = assay: Induction of HIF1 activation in human T47D cells expressing pTK-HRE-luc gene under normoxic condition at 100 uM after 16 hrs by luciferase reporter assay relative to control; format: cell-based
Method in brief: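 T47D cells transiently co-transfected by electroporation with pTK-HRE3-luc (50 μg mL−1) and pRL-TK (5 μg mL−1). Compound at 100 μM under normoxia (5% CO2:95% air, 37 °C) for 16 h. Dual luciferase read-out, firefly normalized to Renilla, expressed as fold over control. pGL3-Control transfected cells run as counter-check.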

T47D [15] = assay: Inhibition of hypoxia-induced VEGF mRNA expression in human T47D cells at 100 uM after 16 hrs by RT-PCR; format: functional, cell-based
Method in brief: (§3)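 T47D cells, pretreated 30 min, then 16 h under normoxia or hypoxia (1% O2). Total RNA extracted immediately after treatment, checked by absorbance and agarose gel. Target mRNA measured by quantitative real-time RT-PCR, normalized to 18S rRNA, relative expression by ΔΔCT method. Mean ± SD from one representative experiment in triplicate.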

T47D [16] = assay: Induction of GLUT1 mRNA expression in human T47D cells under normoxic condition at 100 uM after 16 hrs by RT-PCR; format: functional, cell-based; method in brief: as §3
T47D [17] = assay: Induction of VEGF mRNA expression in human T47D cells under normoxic condition at 100 uM after 16 hrs by RT-PCR; format: functional, cell-based; method in brief: as §3
T47D [18] = assay: Decrease in hypoxia-induced HIF1alpha mRNA expression in human T47D cells at 100 uM after 16 hrs by RT-PCR; format: functional, cell-based; method in brief: as §3
[19] = target: Hypoxia-inducible factor 1-alpha (Homo sapiens) (UniProt Q16665); assay: Induction of HIF1alpha protein in human T47D cells under normoxic condition at 100 uM after 4 hrs by Western blot analysis in presence of 100 uM iron(2); format: cell-based; method in brief: as §1
T47D [20] = assay: Increase in HIF1alpha mRNA expression in human T47D cells under normoxic condition at 100 uM after 16 hrs by RT-PCR; format: functional, cell-based; method in brief: as §3
T47D [21] = assay: Induction of CDKN1A mRNA expression in human T47D cells under normoxic condition at 100 uM after 16 hrs by RT-PCR; format: functional, cell-based; method in brief: as §3
[22] = target: Hypoxia-inducible factor 1-alpha (Homo sapiens) (UniProt Q16665); assay: Induction of HIF1alpha protein in human T47D cells under normoxic condition at 100 uM after 4 hrs by Western blot analysis in presence of 300 uM iron(2); format: cell-based; method in brief: as §1
T47D [23] = assay: Inhibition of hypoxia-induced GLUT1 mRNA expression in human T47D cells at 100 uM after 16 hrs by RT-PCR; format: functional, cell-based; method in brief: as §3
[24] = target: Hypoxia-inducible factor 1-alpha (Homo sapiens) (UniProt Q16665); assay: Inhibition of hypoxia-induced increase in HIF1alpha protein in human T47D cells at 100 uM after 4 hrs by Western blot analysis; format: cell-based; method in brief: as §1
[25] = target: Aryl hydrocarbon receptor nuclear translocator (Homo sapiens) (UniProt P27540); assay: Induction of HIF1beta protein in human T47D cells under normoxic condition at 100 uM after 4 hrs by Western blot analysis in presence of 150 uM iron(3); format: cell-based; method in brief: as §1
[26] = Aqueous stability of the compound; format: physicochemical; conditions: buffer
Method in brief: (§4)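 Compound added at 100 μM final in serum-free DMEM/F12 with Pen/Strep to medium with 5% FBS, with or without T47D cells, 30 min, then hypoxia (1% O2) 16 h. Other samples: cell-free medium with or without antibiotics. Conditioned medium extracted; normal-phase TLC on silica gel G with UV254 indicator, UV254 quenching read-out. Extraction control: compound mixed with medium immediately before extraction.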

[27] = Chemical stability in DMEM/F12 medium in presence of fetal calf serum; format: physicochemical; conditions: cattle; method in brief: as §4

With `Cc1c(C)c2c(c(C)c1O)CCC(C)(C(=O)O)O2` (configuration not stated) as the molecule, how does the Activity [1] read?
Its Activity is “inactive”.

What about the Activity [2] of the same molecule?
The Activity was “inactive”.

For `CC(=O)N(O)CCCCCNC(=O)CCC(=O)N(O)CCCCCNC(=O)CCC(=O)N(O)CCCCCN`, which Activity (T47D [3]) is on record?
Its Activity is “inactive”.

What about the Activity (T47D [4]) of the same molecule?
The Activity was “inactive”.

For `O=C(O[C@@H]1Cc2c(O)cc(O)cc2O[C@@H]1c1ccc(O)c(O)c1)c1cc(O)c(O)c(O)c1`, which Activity [5] is on record?
Its Activity is “Active”.

And the inhibition [6]?
The inhibition was 79%.

And the Activity [1]?
Its Activity is “Active”.

And the Activity [7]?
The Activity was “Active”.

What about the Activity (T47D [8]) of the same molecule?
Its Activity is “inactive”.

And the Activity [9]?
The Activity was “inactive”.

And the Activity [10]?
The Activity was “Active”.

What about the Activity [11] of the same molecule?
Its Activity is “inactive”.

And the Activity (T47D [12])?
Its Activity is “inactive”.

What about the Activity (T47D [13]) of the same molecule?
Its Activity is “inactive”.

And the fold change (FC) (T47D [14])?
The fold change (FC) was 16.8.

What about the Activity (T47D [15]) of the same molecule?
Its Activity is “inactive”.

And the Activity (T47D [16])?
The Activity was “Active”.

What about the Activity (T47D [17]) of the same molecule?
The Activity was “Active”.

What about the Activity (T47D [18]) of the same molecule?
Its Activity is “inactive”.

What about the Activity [19] of the same molecule?
Its Activity is “inactive”.

And the Activity [2]?
Its Activity is “inactive”.

And the Activity (T47D [20])?
The Activity was “inactive”.

What about the Activity (T47D [21]) of the same molecule?
Its Activity is “Active”.

And the Activity [22]?
Its Activity is “inactive”.

What about the Activity (T47D [23]) of the same molecule?
Its Activity is “inactive”.

And the Activity [24]?
Its Activity is “Active”.

What about the Activity (T47D [3]) of the same molecule?
The Activity was “inactive”.

What about the Activity [25] of the same molecule?
The Activity was “Active”.

With `O=C(O[C@@H]1Cc2c(O)cc(O)cc2O[C@@H]1c1cc(O)c(O)c(O)c1)c1cc(O)c(O)c(O)c1` [EPIGALOCATECHIN GALLATE] as the molecule, how does the Activity [6] read?
Its Activity is “inactive”.

And the Stability [26]?
Its Stability is “Unstable”.

And the fold change (FC) (T47D [14])?
Its fold change (FC) is 3.6.

What about the Stability [27] of the same molecule?
The Stability was “Unstable”.
